# Assay results taken from ChEMBL document CHEMBL1122229, “alpha-adrenoreceptor reagents. 1. Synthesis of some 1,4-benzodioxans as selective presynaptic alpha 2-adrenoreceptor antagonists and potential antidepressants” (J Med Chem, 1983).
# Activity calls are given as the source filed them. No cut-off for these calls is given here.
# Assays:
# [1] = target: T1, Adrenergic receptor alpha-1 (Rattus norvegicus) (UniProt P15823+P23944+P43140); test: In vitro postsynaptic antagonist potency at alpha-1 adrenergic receptor in rat anococcygeus.; type: functional
# [2] = target: T2, Adrenergic receptor alpha-2 (Rattus norvegicus) (UniProt P22086+P19328+P22909); test: In vitro presynaptic agonist potency at alpha-2 adrenergic receptor in rat or mouse vas deferens relative to clonidine; IA means inactive; type: functional, tissue-based
# Summary of the method: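 Field-stimulated rat or mouse vas deferens (Krebs, 30 °C, 95% O2/5% CO2, 3-ms pulses at 0.1 Hz) with isometric twitch recording. […] Standard dose-response curves were run before and after the analogue's curve.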
# [3] = target: T1, Adrenergic receptor alpha-1 (Rattus norvegicus); test: In vitro postsynaptic antagonist potency at alpha-1 adrenergic receptor in rat anococcygeus relative to compound 5 (RX781094); type: functional
# [4] = target: T1, Adrenergic receptor alpha-1 (Rattus norvegicus); test: In vitro postsynaptic agonist potency at alpha-1 adrenergic receptor in rat anococcygeus muscle relative to phenylephrine; IA means inactive.; type: functional, tissue-based
# Summary of the method: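 Rat anococcygeus muscle (male Sprague–Dawley rats, 200–250 g) suspended at 0.5 g initial tension in a 50-mL organ bath. […] Standard dose-response curves were run before and after the analogue's curve.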
# [5] = target: T2, Adrenergic receptor alpha-2 (Rattus norvegicus); test: In vitro presynaptic antagonist potency at alpha-2 adrenergic receptor in rat or mouse vas deferens relative to compound 5 (RX781094); type: functional, tissue-based
# Summary of the method: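 Prostatic halves of rat vas deferens (male Sprague–Dawley rats, 200–250 g; Krebs, 30 °C, 95% O2/5% CO2; 3-ms, 40 V, 0.1 Hz field pulses) or mouse vas deferens (Mg-free Krebs, 30 °C; 3-ms pulses, 0.1 Hz, 100–140 V) were used, with isometric twitch recording. […] The concentration giving 50% reversal was compared with the RX781094 standard in the same tissue.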
# [6] = target: T1, Adrenergic receptor alpha-1 (Rattus norvegicus); test: Ratio of presynaptic antagonist potency to postsynaptic antagonist potency; type: functional
# [7] = In vitro antagonism at Alpha-2 adrenergic receptor in rat or mouse vas deferens relative to RX781094.; type: functional
# Summary of the method: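 Prostatic half of vas deferens from male Sprague–Dawley rats (200–250 g; Krebs, 30 °C, 95% O2/5% CO2, 0.1 Hz, 3-ms, 40 V) or from mice (magnesium-free Krebs, 100–140 V). Tension 0.5 g; isometric twitch recording. […] The concentration giving 50% reversal of the inhibition was compared with standard 5 in the same tissue.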
# [8] = system: Alpha-2 adrenergic receptor (Rattus norvegicus); test: In vitro presynaptic agonist potency at alpha-2 adrenergic receptor in rat or mouse vas deferens relative to clonidine; Inactive
# [9] = target: T1, Adrenergic receptor alpha-1 (Rattus norvegicus); test: In vitro postsynaptic agonist potency at alpha-1 adrenergic receptor in rat anococcygeus muscle relative to phenylephrine; type: functional, tissue-based
# [10] = target: T2, Adrenergic receptor alpha-2 (Rattus norvegicus); test: In vitro presynaptic agonist potency at alpha-2 adrenergic receptor in rat or mouse vas deferens relative to clonidine; type: functional, tissue-based
# Summary of the method: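 Field-stimulated rat or mouse vas deferens under 0.5 g tension, at 0.1 Hz with 3-ms pulses, 30 °C, gassed with 95% O2/5% CO2. Contractions were recorded isometrically. Standard dose-response curves were run before and after each analogue curve. Potency was expressed relative to the standard in the same experiment.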
# [11] = target: T1, Adrenergic receptor alpha-1 (Rattus norvegicus); test: In vitro postsynaptic antagonist potency at alpha-1 adrenergic receptor in rat anococcygeus relative to compound 5 (RX781094); AG means compound is agonist.; type: functional; settings: filed as agonist
# [12] = target: T1, Adrenergic receptor alpha-1 (Rattus norvegicus); test: In vitro postsynaptic antagonist potency at alpha-1 adrenergic receptor in rat anococcygeus relative to compound 5 (RX781094); IA means compound is inactive.; type: functional
# [13] = system: Alpha-2 adrenergic receptor (Rattus norvegicus); test: In vitro presynaptic antagonist potency at alpha-2 adrenergic receptor in rat or mouse vas deferens; IA means compound is inactive.
Compound,Agonist potency [2],Antagonist potency [3],Agonist potency [4],Antagonist potency [5],Selectivity [6],Antagonist potency [7],other results
NC(=NO)C1COc2ccccc2O1 (centres undefined),inactive,,,,,,Antagonist potency [1]: 0.01
CN1CCN=C1C1COc2ccccc2O1 (centres undefined),inactive,0.1,inactive,0.0003,0.003,,
COc1cccc2c1OC(C1=NCCN1)CO2 (centres undefined),inactive,0.9,inactive,,0.14,0.12,
c1ccc2c(c1)OCC(c1nc3ccccc3[nH]1)O2 (centres undefined),inactive,< 0.02,inactive,0.0003,,,
O=[N+]([O-])c1ccc2c(c1)OCC(C1=NCCN1)O2 (centres undefined),inactive,< 0.02,inactive,,,<0.0003,
Clc1cc2c(cc1Cl)OC(C1=NCCN1)CO2 (centres undefined),,0.3,inactive,0.003,0.01,,Agonist potency [8]: inactive
Oc1ccc2c(c1)OC(C1=NCCN1)CO2 (centres undefined),,,,,,0.036,Agonist potency [9]: 1.1; Agonist potency [10]: 0.15; Antagonist potency [11]: Agonist
N=C(N)C1COc2ccccc2O1 (centres undefined),inactive,,,0.01,,,Agonist potency [9]: 0.05
N/C(=N\CCCO)C1COc2ccccc2O1 (centres undefined),inactive,0.024,inactive,< 0.001,,,
Oc1ccc2c(c1)OCC(C1=NCCN1)O2 (centres undefined),,,,,,0.017,Agonist potency [9]: 0.55; Agonist potency [10]: 0.015; Antagonist potency [11]: Agonist
Brc1ccc2c(c1)OCC(C1=NCCN1)O2 (centres undefined),,,,,,0.01,Antagonist potency [12]: inactive; Agonist potency [9]: 0.05; Agonist potency [8]: inactive
Clc1ccc(Cl)c2c1OCC(C1=NCCN1)O2 (centres undefined),,,,0.26,,,Agonist potency [9]: 0.55; Agonist potency [10]: 0.02; Antagonist potency [11]: Agonist
c1ccc2c(c1)OCC(CC1=NCCN1)O2 (centres undefined),inactive,0.14,inactive,0.045,0.33,,
Cc1cc2c(cc1C)OC(C1=NCCN1)CO2 (centres undefined),,0.64,inactive,,0.1,0.06,Agonist potency [8]: inactive
COc1cccc2c1OCC(C1=NCCN1)O2 (centres undefined),inactive,,,,,0.001,Antagonist potency [12]: inactive; Agonist potency [9]: 5
Oc1cccc2c1OCC(C1=NCCN1)O2 (centres undefined),,,,,,0.018,Agonist potency [9]: 0.017; Antagonist potency [11]: Agonist; Agonist potency [8]: inactive
N=C(NCCc1ccccc1)C1COc2ccccc2O1 (centres undefined),inactive,0.03,inactive,0.0003,0.01,,
O=[N+]([O-])c1cccc2c1OC(C1=NCCN1)CO2 (centres undefined),inactive,0.09,inactive,,0.22,0.02,
COc1cccc(OC)c1OCC/N=C(\N)C1COc2ccccc2O1 (centres undefined),,0.1,inactive,0.001,0.01,,Agonist potency [10]: 0.0001
Clc1ccc2c(c1)OCC(C1=NCCN1)O2 (centres undefined),,1,,,0.01,0.01,Agonist potency [9]: 0.005; Agonist potency [8]: inactive
N=C(C1COc2ccccc2O1)N1CCCCC1 (centres undefined),inactive,0.01,inactive,0.0001,0.01,,
Cc1ccc(C)c2c1OCC(C1=NCCN1)O2 (centres undefined),,,,,,0.005,Agonist potency [9]: 2.5; Agonist potency [10]: 0.19; Antagonist potency [11]: Agonist

Compound,Agonist potency [2],Antagonist potency [3],Agonist potency [4],Antagonist potency [5],Selectivity [6],Antagonist potency [7],other results
N=C(NN1CCOCC1)C1COc2ccccc2O1 (centres undefined),inactive,,inactive,,,,Antagonist potency [12]: inactive; Antagonist potency [13]: inactive
c1ccc2c(c1)OCC(C1=NCCCN1)O2 (centres undefined),inactive,0.1,inactive,0.01,0.1,,
CCCC/N=C(\NCCCC)C1COc2ccccc2O1 (centres undefined),inactive,0.1,inactive,0.001,0.01,,
CC1CN=C(C2COc3ccccc3O2)N1 (centres undefined),inactive,1,inactive,0.003,0.003,,
Nc1noc(CC2COc3ccccc3O2)n1 (centres undefined),inactive,< 0.023,inactive,< 0.0003,,,
Clc1cccc2c1OC(C1=NCCN1)CO2 (centres undefined),,,,,,0.49,Agonist potency [9]: 0.4; Agonist potency [10]: 0.67; Antagonist potency [11]: Agonist
COc1ccc2c(c1)OCC(C1=NCCN1)O2 (centres undefined),inactive,,,,,0.006,Agonist potency [9]: 0.005
CC(C)(C)c1ccc2c(c1)OCC(C1=NCCN1)O2 (centres undefined),inactive,0.1,inactive,0.01,0.1,,
COc1ccc2c(c1)OC(C1=NCCN1)CO2 (centres undefined),inactive,0.225,inactive,,0.09,0.02,
CC1(C)CN=C(C2COc3ccccc3O2)N1 (centres undefined),inactive,0.01,inactive,0.0001,0.01,,
Oc1cccc2c1OC(C1=NCCN1)CO2 (centres undefined),inactive,0.2,inactive,,0.2,0.04,
c1ccc2c(c1)OCC(Cn1ccnc1)O2 (centres undefined),inactive,< 0.023,inactive,0.013,,,
Cc1cccc2c1OC(C1=NCCN1)CO2 (centres undefined),,,,0.5,,,Agonist potency [9]: 2.1; Agonist potency [10]: 0.01; Antagonist potency [11]: Agonist
Nc1nc(N)nc(C2COc3ccccc3O2)n1 (centres undefined),,,inactive,,,,Antagonist potency [12]: inactive; Agonist potency [8]: inactive; Antagonist potency [13]: inactive
c1ccc2c(c1)OCC(Cc1ncc[nH]1)O2 (centres undefined),inactive,0.25,inactive,0.004,0.016,,
COCC/N=C(\N)C1COc2ccccc2O1 (centres undefined),inactive,0.1,inactive,,,,Antagonist potency [13]: inactive
Fc1ccc2c(c1)OCC(C1=NCCN1)O2 (centres undefined),,0.1,inactive,,0.1,0.01,Agonist potency [8]: inactive
c1ccc2c(c1)OCC(c1ncc[nH]1)O2 (centres undefined),inactive,0.01,inactive,0.001,0.1,,
c1ccc2c(c1)OCC(C1=NCCS1)O2 (centres undefined),inactive,,inactive,,,,Antagonist potency [12]: inactive; Antagonist potency [13]: inactive
c1ccc2c(c1)OCC(c1nn[nH]n1)O2 (centres undefined),inactive,,inactive,,,,Antagonist potency [12]: inactive; Antagonist potency [13]: inactive
c1ccc2cc3c(cc2c1)OCC(C1=NCCN1)O3 (centres undefined),inactive,0.01,inactive,0.001,0.1,,
